Article PMC4002122 (Chemical Research in Toxicology, 2014)

Legend:
[1] = biological target: T1, UGT2B7 (Homo sapiens, UniProt P16662); assay: Screening of recombinant UGT2B7 for glucuronidation activity; type: in vitro ADME; conditions: 250 μM substrate, 5 μg protein, 60 min, 37 °C
T1 sequence (P16662 24-529): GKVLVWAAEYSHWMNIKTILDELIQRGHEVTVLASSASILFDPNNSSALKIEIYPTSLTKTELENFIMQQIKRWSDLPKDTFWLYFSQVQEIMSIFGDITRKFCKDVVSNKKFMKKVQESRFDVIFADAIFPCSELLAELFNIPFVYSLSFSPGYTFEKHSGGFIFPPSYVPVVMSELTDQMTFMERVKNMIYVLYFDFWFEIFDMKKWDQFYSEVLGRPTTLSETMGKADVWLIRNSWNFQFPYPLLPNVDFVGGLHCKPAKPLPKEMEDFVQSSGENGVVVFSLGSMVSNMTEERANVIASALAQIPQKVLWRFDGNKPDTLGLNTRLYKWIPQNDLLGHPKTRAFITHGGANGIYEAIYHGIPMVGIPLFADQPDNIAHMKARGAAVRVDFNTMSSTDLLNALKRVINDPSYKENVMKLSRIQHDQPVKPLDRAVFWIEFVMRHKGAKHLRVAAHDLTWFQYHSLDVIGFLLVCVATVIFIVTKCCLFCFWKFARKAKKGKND
Procedure, shortened: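 UGT1A1, 1A3, 1A4 and 1A6–1A10 were His-tagged and expressed in baculovirus-infected Sf9 cells; UGT2B4, 2B7, 2B15 and 2B17 were commercial membranes run per supplier protocol. 5 μg membrane protein with 250 μM substrate, 2 mM UDP-GlcUA, Tris–HCl pH 7.4, MgCl2, saccharolactone, 2% DMSO; 37 °C, 60 min; no-substrate controls. Products measured by HPLC-UV/vis; β-glucuronidase hydrolysis separated O- from carboxyl glucuronides.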

[2] = Glucuronidation by human hepatic microsomes; type: in vitro ADME; conditions: 60 min, 50 μg of human liver proteins, 0.25 mM substrate, 3 mM UDP-GlcUA
Procedure, shortened: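 Microsomes from individual human livers (10 donors), a pooled liver sample and hepatosomes, or from intestines (13 donors). Substrate dried from ethanol, redissolved in DMSO and sonicated. Incubated 37 °C, 60 min; ethanol stop, centrifuged. Glucuronides measured by reversed-phase HPLC-UV; nmol/mg/min, median and range.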

[3] = biological target: T2, UGT1A10 (Homo sapiens, UniProt Q9HAW8); assay: Steady state kinetics of glucuronidation by recombinant UGT1A10; type: in vitro ADME
T2 sequence (Q9HAW8 26-530): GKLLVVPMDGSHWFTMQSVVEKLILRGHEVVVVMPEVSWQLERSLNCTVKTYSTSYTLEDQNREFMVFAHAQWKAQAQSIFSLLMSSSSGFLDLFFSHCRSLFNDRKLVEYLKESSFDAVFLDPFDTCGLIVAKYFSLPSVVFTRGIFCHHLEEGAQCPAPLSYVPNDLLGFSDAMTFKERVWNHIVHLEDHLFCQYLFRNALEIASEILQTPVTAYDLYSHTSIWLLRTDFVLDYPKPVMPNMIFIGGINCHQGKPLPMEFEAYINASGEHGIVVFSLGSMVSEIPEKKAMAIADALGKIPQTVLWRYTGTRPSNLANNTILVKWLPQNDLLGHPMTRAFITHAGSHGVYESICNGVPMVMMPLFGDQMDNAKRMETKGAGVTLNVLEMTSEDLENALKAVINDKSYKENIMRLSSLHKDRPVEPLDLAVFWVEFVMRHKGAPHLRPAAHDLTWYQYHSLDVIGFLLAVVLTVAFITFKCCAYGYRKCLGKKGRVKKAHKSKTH

[4] = tested on: tubulin; conditions: cited from earlier work

Row | glucuronidation activity (glucuronide formed) [1] | metabolism with human liver microsomes [2] | NI-12a-COO-gluc formation ([3]; COO-glucuronide) | kinetic model ([3]; NI-12a-O-gluc formation) | Vmax ([3]; C=N–O-glucuronidation of NI-ST-05) | Vmax ([3]; NI-ST-05–N–O-gluc formation) | kinetic model ([3]; NI-ST-05–N–O-gluc formation) | n (Hill coefficient) ([3]; NI-ST-05–N–O-gluc formation) | SMILES | antitubulin activity [4]
1 | No activity | not metabolized | – | – | – | – | – | – | COc1cc(/C=C/c2cc([N+](=O)[O-])c(O)c([N+](=O)[O-])c2)cc(OC)c1 [DNR-1, (E)-4-(3,5-dimethoxystyryl)-2,6-dinitrophenol] | –
2 | – | – | not produced | Michaelis–Menten and M–M | – | – | – | – | COc1ccc(/C=C(/C(=O)O)c2cc(OC)c(OC)c(OC)c2)cc1O [NI-12a, (E)-3-(3-hydroxy-4-methoxyphenyl)-2-(3,4,5-trimethoxyphenyl)acrylic acid] | effective antitubilin agent
3 | inactive | – | – | – | 0.65 nm/mg protein/min | 0.65 ± 0.017 nmol/mg/min | Hill | 3.4 | COc1ccc(C=Cc2cc(OC)cc(OC)c2/C=N/O)cc1 [NI-ST-05, (E)-2,4-dimethoxy-6-(4-methoxystyryl)benzaldehyde oxime] | –
